Experimental data as given in ChEMBL document CHEMBL1152475, “Investigation of the antioxidant properties of some new 4-hydroxycoumarin derivatives” (Eur J Med Chem, 2009).
Active and inactive are the calls of the source. The rule behind the calls is not given here.

Columns and labels:
[1] = Antioxidant activity assessed as luminol-dependent chemiluminescence at 100 uM relative to control; format: functional
Summary of the method: (§1)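 Chemiluminescence run in 1 ml PBS with 0.1 mM luminol and 0.06 mM NaOCl to generate ClO⁻. Compound at several concentrations up to 10^-4 mol/L, or buffer for controls. CL recorded every 50 ms after NaOCl addition in flash mode. Scavenger index (CL-SI) expressed relative to the buffer control, set at 100%.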

[2] = Antioxidant activity assessed as decrease in luminol-dependent chemiluminescence's scavenger index; format: functional; summary of the method: as §1
HL-60 = assay: Cytotoxicity against human HL60 cells; format: functional, cell-based
EJ = assay: Cytotoxicity against human EJ cells; format: functional, cell-based
[3] = Antioxidant activity assessed as luminol-dependent chemiluminescence at 1 uM; format: functional; summary of the method: as §1
HUVEC = assay: Cytoprotective activity against linoleic acid hydroperoxide-induced toxicity in HUVEC cells after 3 hrs; format: functional, cell-based; details: Homo sapiens

Which Activity [1] does the source give for `CCOC(=O)C(C(C)=O)C(c1ccc(C(=O)O)cc1)c1c(O)c2ccccc2oc1=O` (stereo not given) here?
Its Activity is “Active”.

Which results are given for `CCOC(=O)C(C(C)=O)C(c1cccc([N+](=O)[O-])c1)c1c(O)c2ccccc2oc1=O` (stereo not given)?
Activity [1]: 7%; Activity [2]: Dose-dependent effect; Activity (HL-60): Active; Activity (EJ): Active

Which Activity [1] does the source give for `CCOC(=O)C(C(C)=O)C(c1ccc(O)cc1)c1c(O)c2ccccc2oc1=O` (stereo not given) here?
Its Activity is “Active”.

What about the Activity [3] of the same molecule?
The Activity was “Active”.

Which results are given for `CCOC(=O)C(C(C)=O)C(c1cc(OC)c(OC)c(OC)c1)c1c(O)c2ccccc2oc1=O` (stereo not given)?
Activity [1]: Active; Activity [2]: Dose-dependent effect

With `O=c1ccc2cc(O)c(O)cc2o1` as the molecule, how does the Activity (HUVEC) read?
The Activity was “Active”.
